Rin1 Abl inh: inhibitors of Rin1-Abl protein binding, primary screen, biochemical, TR-FRET; Tyrosine-protein kinase ABL1 (Homo sapiens) + Ras and Rab interactor 1 (Homo sapiens), …; actives 0.4% (n = 360,000); AID 588664, 2011; inhibition, % at 7.35 µM; in the data active means inhibition above about 5%, passing the limit was not always enough
SR-BI HDL uptake: inhibitors of SR-BI mediated HDL lipid uptake, primary screen, ldlA[mSR-BI] cells, fluorescence, single point | Scavenger receptor class B member 1 (Mus musculus), Q61009 | ldlA[mSR-BI] CHO cells, DiI-HDL uptake fluorescence, 3 h | inhibition, % at 12.5 µM | actives 0.96% (n = 320,000);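 active means mean replicate inhibition of at least 70% and a set share of replicates each scoring 70 or more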;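 further: 0% = median of neutral control wells and 100% = median of positive control wells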
SR-BI uptake up: activators of SR-BI mediated DiI-HDL uptake, primary screen, ldlA[mSR-BI] CHO cells, DiI fluorescence; AID 504775, 2011; 3 h; 100 = double the neutral-control signal; activation, % at 12.5 µM; actives 0.096% (n = 320,000);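 active means mean replicate activation of at least 60% and every replicate at or above 60%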;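 further: 0% = median plate neutral-control signal and 100% = twice that signal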
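Test system: SR-BI-overexpressing, LDLR-lacking CHO cells; Also added: labelled HDL, 10 µg/mL; Measured by: bottom-read cell fluorescence after medium removal, ex 550/em 595 nm; Timing: 3 h uptake period with compound, 37 °C; Buffer or medium: F12, 0.5% BSA, 25 mM HEPES; Doses: single compound concentration, delivered by pin transfer.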
GRK2 inh: compounds blocking aptamer binding on GRK2 – biochemical, human GRK2, bead flow cytometry, HTS, primary screen. AID 488847, 2010. Beta-adrenergic receptor kinase 1 (Homo sapiens), P25098. actives 0.59% (n = 330,000). inhibition of aptamer binding, % at 10 µM. FAM-aptamer displacement from GRK2;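 active means inhibition of aptamer binding above 40%, roughly 3 SD of noise, on plates passing a quality check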;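 further: median bead fluorescence of bound FAM aptamer so fluorescent compounds give negative values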
* marks the source's active call; other numbers are inactive results; . = no result given. The list is not random: actives were taken first. Their share in the collection is about 1.9%.

SMILES	Rin1 Abl inh	SR-BI HDL uptake	SR-BI uptake up	GRK2 inh
COc1cc(NC(=S)NCCCO)c(OC)cc1Cl	2	-15	15	42*
CCC(C)[C@@H](CN(N=O)[C@@H](Cc1ccccc1)CN(C)N=O)N(CCc1ccccc1)N=O (some centres undefined)	1	-68	68*	.
CCOc1ccc(NC(=O)CN(C)C(=O)c2ccc(N3CCOCC3)c([N+](=O)[O-])c2)cc1OCC	0	51	-51	2
CCOC(=O)c1sc(=NC(=O)c2cc(OC)c(OC)c(OC)c2)n(C)c1C	0	74*	-74	0
COc1ccc(OC)c(/C=C/C(=O)Nc2cccc(S(=O)(=O)N3CCCC3)c2)c1	-3	87*	-87	0
C[C@@H]1CN([C@@H](C)CO)C(=O)CCCn2nncc2CO[C@H]1CN(C)C(=O)c1ccncc1	1	.	.	.
CS(=O)(=O)c1ccc2nc(NC(=O)c3ccc(S(=O)(=O)NCC4CCCO4)cc3)sc2c1 (centres undefined)	2	0	0	2
COc1ccc(Cl)cc1NC(=O)CN(C)Cc1cccs1	2	72*	-72	0
Cc1onc(-c2ccccc2)c1C(=O)NC(=S)NNC(=O)c1cccnc1	2	9	-9	0
CC(C)Oc1ccc(/C=N/NC(=O)c2nnn(-c3nonc3N)c2CN(C)c2ccccc2)cc1	4	29	-29	0
Cc1ccc(-c2c(C(=O)N/N=C/c3ccc(OC(C)C)cc3)nnn2-c2nonc2N)cc1	-4	78*	-78	3
Cn1c(C(=O)N[C@@H](Cc2ccccc2)C(=O)O)cc2cc(F)ccc21	4	2	-2	0
Cc1cc(O)ccc1Nc1cc(-c2cccc(N(C)C)c2)ncn1	-2	.	.	.
CCOC(=O)C1=C(COC(=O)/C=C/c2ccc(OCC)c(OC)c2)NC(=O)NC1C (centres undefined)	0	83*	-83	0
Nc1c(Cl)cc(C2=NCCn3nc4ccccc4c32)cc1Cl	1	73*	-73	3
O=C(NC(=S)Nc1ccccn1)c1ccco1	-4	6	-6	5
N#CCCN(Cc1ccccc1)C(=O)CCC(=O)c1ccc(F)cc1	-1	.	.	.
COC(=O)c1ccccc1NC(=O)C1CCN(C(=O)Cc2ccccc2)CC1	-2	49	.	2
Cc1cc(C(=O)COC(=O)c2ccc(NC(=O)CC#N)cc2)c(C)n1C1CC1	0	79*	-79	.
COc1ccc(Nc2nc(-c3cccc([N+](=O)[O-])c3)nc3ccccc23)c(OC)c1	1	91*	-91	0
CC(/C=C/C=C/c1ccccc1)=N/NC(=O)CNc1ccccc1C	-2	28	-28	55*
Cc1cc(NS(=O)(=O)c2ccc(NC(=O)c3ccc(F)cc3)cc2)nc(C)n1	2	-4	4	5
CC(C)[C@H](NS(=O)(=O)c1ccccc1)C(=O)OCC(=O)Nc1cccc(S(N)(=O)=O)c1	4	-3	3	71*
Cc1ccc(S(=O)(=O)Nc2nnc(CC(C)(C)C)s2)cc1	3	-23	23	1
CC(OC(=O)C1CC1)C(=O)Nc1cc(Cl)cc(Cl)c1 (centres undefined)	6	0	0	2
SMILES	Rin1 Abl inh	SR-BI HDL uptake	SR-BI uptake up	GRK2 inh
CC(C)CCn1c(=O)c2ccccc2n2c(=S)[nH]nc12	-1	-20	20	0
O=c1cc(CN2CCN(c3ccc(Cl)c(Cl)c3)CC2)c2c(ccc3ccccc32)o1	2	.	.	.
COc1cc(-c2cc(C(=O)Nc3ccc(N4CCOCC4)cc3)c3ccccc3n2)cc(OC)c1OC	1	90*	-90	0
C[C@@H]1CCCCO[C@H](CN(C)S(=O)(=O)c2cn(C)cn2)[C@@H](C)CN([C@H](C)CO)C(=O)c2cc(NC(=O)c3ccncc3)ccc2O1	-3	.	.	.
CC1(NC(=O)CC[N+](C)(C)CCO)CS(=O)(=O)CC1S(=O)(=O)[O-] (centres undefined)	.	.	.	47*
Cc1cccc(NC2=Nc3ccccc3N3C2=Nc2c(c(C)nn2-c2ccccc2)C3c2ccc(O)c(O)c2)c1 (centres undefined)	2	103*	-103	3
CCN(CC(=O)Nc1ccccc1C(F)(F)F)C(=O)CN1C(=O)NC(C)(c2ccc3ccccc3c2)C1=O (centres undefined)	-1	31	-31	.
CCN(CC)C(=O)[C@H]1C[C@H](CC(=O)NCc2ccco2)C(=O)N2CCc3c([nH]c4cc(CCC(=O)N(C)C)ccc34)[C@]12C	2	8	-8	51*
Cc1cc(C)cc(NC(=O)c2cc3c(=O)n4ccccc4nc3s2)c1	1	78*	-78	0
CCCCNC(=O)[C@@H]1CC=C[C@@H]2CCN(C3CC3)C(=O)[C@@H]21	5	-5	5	0
COc1cc(OC)c2cc(C(=O)N/N=C/c3ccccc3O)[nH]c2c1	-2	123*	-123	0
COC(=O)/C(=C\Nc1ccc(Cl)cc1Cl)NC(=O)c1ccc(OC)cc1	-1	83*	-83	2
Cc1ccccc1NC(=O)COc1coc(CN2CCCc3ccccc32)cc1=O	1	-8	8	2
CCCS(=O)(=O)Nc1ccc(Nc2c3ccccc3nc3ccccc23)c(OC)c1	-11	80*	-80	.
Cc1nc(NC(=O)COC(=O)C2CC3CCCC(C2)C3=O)c(Cl)cc1Cl (centres undefined)	0	-13	13	0
CCc1cc(=O)oc2cc(OCc3ccc(C(=O)O)o3)ccc12	1	-44	44	14
O=C(N/N=C/c1ccc(OC(=O)c2ccc(Br)cc2)cc1)c1ccncc1	4	.	.	0
CCOC(=O)N1CCC(NC(=O)c2ccc3c(c2)N(C)C(=O)/C(=C/c2cccc(OC)c2)S3)CC1	-3	75*	-75	0
COc1cc(C(=O)NC2CCCCC2)ccc1OCc1ccc(Cl)cc1Cl	0	76*	-76	0
COc1ccc(/C=C/C(=O)Nc2cccc(N3CCOCC3)c2)cc1OC	-3	76*	-76	0
O=c1cc(-c2ccc(O)c(O)c2)oc2cc(O[C@@H]3O[C@H](CO)[C@@H](O)[C@H](O)[C@H]3O)cc(O)c12	24*	-35	35	17
CCOC(=O)c1[nH]cnc1N=Nc1c(O)ccc2ccccc12	-3	80*	-80	1
CCN(CC)S(=O)(=O)c1cccc(NC(=O)c2ccc(C#N)cc2)c1	1	77*	-77	2
CC(=O)c1c(C)[nH]c(C(=O)Nc2ccc(Cl)c(S(=O)(=O)N(C)C)c2)c1C	1	82*	-82	0
CCOc1ccc(NC(=O)/C(C#N)=C\c2ccc(N3CCCC3)c(C)c2)cc1	3	101*	-101	.
O=C(Nc1cccc(S(=O)(=O)N2CCOCC2)c1)c1ccc2ccccc2n1	0	.	.	0

Bioassay records: PubChem BioAssay, several laboratories
